Measured values: ChEMBL document CHEMBL1126974, “The effect of NMeTyr5 substitution in luteinizing hormone-releasing hormone antagonists” (J Med Chem, 1993)
In brackets after ≈: the same amount, converted by molar mass. Non-standard residues stand in square brackets, D forms with d. Residues, ends and D or L forms follow the SMILES beside them. *: point of attachment. dNva(5-oxo-5-(4-MeOPh)) = COc1ccc(C(=O)CC[C@@H](N)C(=O)O)cc1; dPhe(4-Cl) = N[C@H](Cc1ccc(Cl)cc1)C(=O)O; d2Nal = N[C@H](Cc1ccc2ccccc2c1)C(=O)O; Lys(iPr) = CC(C)NCCCC[C@H](N)C(=O)O; NMeY = CN[C@@H](Cc1ccc(O)cc1)C(=O)O; dBta = N[C@H](Cc1csc2ccccc12)C(=O)O; dCit = NC(=O)NCCC[C@@H](N)C(=O)O; d3Pal = N[C@H](Cc1cccnc1)C(=O)O; Nicotinoyl = O=C(c1cccnc1)*

Assays:
[1] = species on record: Rattus norvegicus; assay: Effective dose of the antagonist that gives 50% of the maximal release of histamine from rat peritoneal mast cells; type: functional; conditions: read-out: ED50 (the source's name)
How it was run: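 Mast cells from rat peritoneum; compounds dissolved in 5.6 mM glucose, 0.1% BSA in Dulbecco phosphate-buffered saline pH 7.4. Released histamine quantified by RIA kit; value is dose giving 50% of maximal histamine release, in µg/mL. Tested as TFA salts unless indicated.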

[2] = Solubility was determined in 5% dextrose, pH 4.5; type: physicochemical
How it was run: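 Solubility measured in 5% dextrose at pH 4.5, reported in mg/mL; some peptides measured as TFA salts, others as acetate salts.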

[3] = species on record: Rattus norvegicus; assay: The negative logarithm of the concentration of the antagonist that requires 2-fold higher concentration of the agonist to release LH from cultured rat pituitary cells; type: functional, cell-based; conditions: Pituitary gland cell, read-out: pA2 (converted)
How it was run: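 Cultured rat pituitary cells stimulated with LHRH agonist in presence of antagonist dissolved in 10 mmol Tris buffer pH 7.4; LH release measured. pA2 taken as negative log of antagonist concentration requiring 2-fold higher agonist concentration for LH release.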

[4] = target: T1, Gonadotropin-releasing hormone receptor (Rattus norvegicus, UniProt P30969); assay: The negative logarithm of the concentration of antagonist that inhibits 50% of the binding of 125 I-labeled leuprolide to the rat pituitary LHRH receptor
T1 sequence (P30969 whole entry): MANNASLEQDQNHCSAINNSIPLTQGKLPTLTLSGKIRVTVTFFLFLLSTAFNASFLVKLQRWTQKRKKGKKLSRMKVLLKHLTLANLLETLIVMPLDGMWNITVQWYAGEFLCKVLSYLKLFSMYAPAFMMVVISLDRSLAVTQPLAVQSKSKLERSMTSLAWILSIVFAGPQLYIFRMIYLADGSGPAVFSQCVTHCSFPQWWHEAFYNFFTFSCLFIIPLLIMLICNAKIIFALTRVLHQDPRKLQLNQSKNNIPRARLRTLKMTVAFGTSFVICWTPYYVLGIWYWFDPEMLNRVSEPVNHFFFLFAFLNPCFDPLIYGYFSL
How it was run: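 Competition binding to rat pituitary LHRH receptor with 125I-labeled leuprolide as radioligand; compounds dissolved in 10 mmol Tris buffer pH 7.4. Concentration inhibiting 50% of tracer binding determined and expressed as its negative logarithm (pKi). TFA salts unless indicated.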

Compound	EC50 [1] [µg/mL]	solubility [2] [µg/mL]	Ki [4] [nM]	Kb [3] [nM]
CC(=O)N[C@H](Cc1ccc2ccccc2c1)C(=O)N[C@H](Cc1ccc(Cl)cc1)C(=O)N[C@H](Cc1cccnc1)C(=O)N[C@@H](CO)C(=O)N(C)[C@@H](Cc1ccc(O)cc1)C(=O)N[C@H](CCCNC(N)=O)C(=O)N[C@@H](CC(C)C)C(=O)N[C@@H](CCCN=C(N)N)C(=O)N1CCC[C@H]1C(=O)N[C@H](C)C(N)=O [listing 1 of 2 here]	1.65 (≈ 1.14 µM)			
CC(=O)N[C@H](Cc1ccc2ccccc2c1)C(=O)N[C@H](Cc1ccc(Cl)cc1)C(=O)N[C@H](Cc1cccnc1)C(=O)N[C@@H](CO)C(=O)N(C)[C@@H](Cc1ccc(O)cc1)C(=O)N[C@H](CCCNC(N)=O)C(=O)N[C@@H](CC(C)C)C(=O)N[C@@H](CCCN=C(N)N)C(=O)N1CCC[C@H]1C(=O)N[C@H](C)C(N)=O [listing 2 of 2 here]		12000 (≈ 8300 µM)	0.0135	0.0158
CC(=O)N[C@H](Cc1ccc2ccccc2c1)C(=O)N[C@H](Cc1ccc(Cl)cc1)C(=O)N[C@H](Cc1cccnc1)C(=O)N[C@@H](CO)C(=O)N[C@@H](Cc1ccc(O)cc1)C(=O)N[C@H](CCCNC(N)=O)C(=O)N[C@@H](CC(C)C)C(=O)N[C@@H](CCCN=C(N)N)C(=O)N1CCC[C@H]1C(=O)N[C@H](C)C(N)=O (Ac-[d2Nal][dPhe(4-Cl)][d3Pal]SY[dCit]LRP[dA]-NH2) [listing 2 of 2 here]				0.0355
CC(=O)N[C@H](Cc1ccc(Cl)cc1)C(=O)N[C@H](Cc1ccc(Cl)cc1)C(=O)N[C@H](Cc1csc2ccccc12)C(=O)N[C@@H](CO)C(=O)N(C)[C@@H](Cc1ccc(O)cc1)C(=O)N[C@H](CCCCN)C(=O)N[C@@H](CC(C)C)C(=O)N[C@@H](CCCN=C(N)N)C(=O)N1CCC[C@H]1C(=O)N[C@H](C)C(N)=O (Ac-[dPhe(4-Cl)][dPhe(4-Cl)][dBta]S[NMeY][dK]LRP[dA]-NH2) [listing 1 of 2 here]	< 0.5			
CC(=O)N[C@H](Cc1ccc(Cl)cc1)C(=O)N[C@H](Cc1ccc(Cl)cc1)C(=O)N[C@H](Cc1csc2ccccc12)C(=O)N[C@@H](CO)C(=O)N(C)[C@@H](Cc1ccc(O)cc1)C(=O)N[C@H](CCCCN)C(=O)N[C@@H](CC(C)C)C(=O)N[C@@H](CCCN=C(N)N)C(=O)N1CCC[C@H]1C(=O)N[C@H](C)C(N)=O (Ac-[dPhe(4-Cl)][dPhe(4-Cl)][dBta]S[NMeY][dK]LRP[dA]-NH2) [listing 2 of 2 here]		> 25000	0.0234	0.00501
CC(=O)N[C@H](Cc1ccc(Cl)cc1)C(=O)N[C@H](Cc1ccc(Cl)cc1)C(=O)N[C@H](Cc1csc2ccccc12)C(=O)N[C@@H](CO)C(=O)N[C@@H](Cc1ccc(O)cc1)C(=O)N[C@H](CCCCN)C(=O)N[C@@H](CC(C)C)C(=O)N[C@@H](CCCN=C(N)N)C(=O)N1CCC[C@H]1C(=O)N[C@H](C)C(N)=O [listing 1 of 2 here]	0.62 (≈ 0.43 µM)			
CC(=O)N[C@H](Cc1ccc(Cl)cc1)C(=O)N[C@H](Cc1ccc(Cl)cc1)C(=O)N[C@H](Cc1csc2ccccc12)C(=O)N[C@@H](CO)C(=O)N[C@@H](Cc1ccc(O)cc1)C(=O)N[C@H](CCCCN)C(=O)N[C@@H](CC(C)C)C(=O)N[C@@H](CCCN=C(N)N)C(=O)N1CCC[C@H]1C(=O)N[C@H](C)C(N)=O [listing 2 of 2 here]		< 100	0.0331	0.00646

Now from value to compound, other results behind:

EC50 [1] [µg/mL]	solubility [2] [µg/mL]	Ki [4] [nM]	Compound	Kb [3] [nM]
1.11 (≈ 0.747 µM)			COc1ccc(C(=O)CC[C@@H](NC(=O)[C@H](CCCN=C(N)N)NC(=O)[C@H](CO)NC(=O)[C@@H](Cc2cccnc2)NC(=O)[C@@H](Cc2ccc(Cl)cc2)NC(=O)[C@@H](Cc2ccc3ccccc3c2)NC(C)=O)C(=O)N[C@@H](CC(C)C)C(=O)N[C@@H](CCCN=C(N)N)C(=O)N2CCC[C@H]2C(=O)N[C@H](C)C(N)=O)cc1 (Ac-[d2Nal][dPhe(4-Cl)][d3Pal]SR[dNva(5-oxo-5-(4-MeOPh))]LRP[dA]-NH2) [listing 1 of 2 here]	
	> 20000		CC(=O)N[C@H](Cc1ccc2ccccc2c1)C(=O)N[C@H](Cc1ccc(Cl)cc1)C(=O)N[C@H](Cc1cccnc1)C(=O)N[C@@H](CO)C(=O)N(C)[C@@H](Cc1ccc(O)cc1)C(=O)N[C@H](CCCCNC(=O)c1cccnc1)C(=O)N[C@@H](CC(C)C)C(=O)N[C@@H](CCCCNC(C)C)C(=O)N1CCC[C@H]1C(=O)N[C@H](C)C(N)=O (Ac-[d2Nal][dPhe(4-Cl)][d3Pal]S[NMeY][dK](Nicotinoyl)L[Lys(iPr)]P[dA]-NH2) [listing 1 of 2 here]	0.00589
10 (≈ 6.51 µM)			CC(=O)N[C@H](Cc1ccc2ccccc2c1)C(=O)N[C@H](Cc1ccc(Cl)cc1)C(=O)N[C@H](Cc1cccnc1)C(=O)N[C@@H](CO)C(=O)N(C)[C@@H](Cc1ccc(O)cc1)C(=O)N[C@H](CCCCNC(=O)c1cccnc1)C(=O)N[C@@H](CC(C)C)C(=O)N[C@@H](CCCCNC(C)C)C(=O)N1CCC[C@H]1C(=O)N[C@H](C)C(N)=O (Ac-[d2Nal][dPhe(4-Cl)][d3Pal]S[NMeY][dK](Nicotinoyl)L[Lys(iPr)]P[dA]-NH2) [listing 2 of 2 here]	
1.11 (≈ 0.776 µM)			CC(=O)N[C@H](Cc1ccc2ccccc2c1)C(=O)N[C@H](Cc1ccc(Cl)cc1)C(=O)N[C@H](Cc1cccnc1)C(=O)N[C@@H](CO)C(=O)N[C@@H](Cc1ccc(O)cc1)C(=O)N[C@H](CCCNC(N)=O)C(=O)N[C@@H](CC(C)C)C(=O)N[C@@H](CCCN=C(N)N)C(=O)N1CCC[C@H]1C(=O)N[C@H](C)C(N)=O (Ac-[d2Nal][dPhe(4-Cl)][d3Pal]SY[dCit]LRP[dA]-NH2) [listing 1 of 2 here]	
	1100 (≈ 691 µM)	0.0617	CC(=O)N[C@H](Cc1ccc2ccccc2c1)C(=O)N[C@H](Cc1ccc(Cl)cc1)C(=O)N[C@H](Cc1cccnc1)C(=O)N[C@@H](CO)C(=O)N[C@@H](CCCCNC(=O)c1cccnc1)C(=O)N[C@H](CCCCNC(=O)c1cccnc1)C(=O)N[C@@H](CC(C)C)C(=O)N[C@@H](CCCCNC(C)C)C(=O)N1CCC[C@H]1C(=O)N[C@H](C)C(N)=O (Ac-[d2Nal][dPhe(4-Cl)][d3Pal]SK(Nicotinoyl)[dK](Nicotinoyl)L[Lys(iPr)]P[dA]-NH2) [listing 1 of 2 here]	0.0234
261 (≈ 164 µM)			CC(=O)N[C@H](Cc1ccc2ccccc2c1)C(=O)N[C@H](Cc1ccc(Cl)cc1)C(=O)N[C@H](Cc1cccnc1)C(=O)N[C@@H](CO)C(=O)N[C@@H](CCCCNC(=O)c1cccnc1)C(=O)N[C@H](CCCCNC(=O)c1cccnc1)C(=O)N[C@@H](CC(C)C)C(=O)N[C@@H](CCCCNC(C)C)C(=O)N1CCC[C@H]1C(=O)N[C@H](C)C(N)=O (Ac-[d2Nal][dPhe(4-Cl)][d3Pal]SK(Nicotinoyl)[dK](Nicotinoyl)L[Lys(iPr)]P[dA]-NH2) [listing 2 of 2 here]	
	< 1000	0.117	CC(=O)N[C@H](Cc1ccc2ccccc2c1)C(=O)N[C@H](Cc1ccc(Cl)cc1)C(=O)N[C@H](Cc1cccnc1)C(=O)N[C@@H](CO)C(=O)N[C@@H](Cc1ccc(O)cc1)C(=O)N[C@H](CCCNC(N)=O)C(=O)N[C@@H](CC(C)C)C(=O)N[C@@H](CCCNC(=N)N)C(=O)N1CCC[C@H]1C(=O)N[C@H](C)C(N)=O (Ac-[d2Nal][dPhe(4-Cl)][d3Pal]SY[dCit]LRP[dA]-NH2)	
		0.0525	COc1ccc(C(=O)CC[C@@H](NC(=O)[C@H](CCCN=C(N)N)NC(=O)[C@H](CO)NC(=O)[C@@H](Cc2cccnc2)NC(=O)[C@@H](Cc2ccc(Cl)cc2)NC(=O)[C@@H](Cc2ccc3ccccc3c2)NC(C)=O)C(=O)N[C@@H](CC(C)C)C(=O)N[C@@H](CCCN=C(N)N)C(=O)N2CCC[C@H]2C(=O)N[C@H](C)C(N)=O)cc1 (Ac-[d2Nal][dPhe(4-Cl)][d3Pal]SR[dNva(5-oxo-5-(4-MeOPh))]LRP[dA]-NH2) [listing 2 of 2 here]	0.00871
